{"source": "ChEMBL document CHEMBL1921796", "about": "“Synthesis of 6-(het) ary Xylocydine analogues and evaluating their inhibitory activities of CDK1 and CDK2 in vitro” (Bioorg Med Chem, 2011)", "key": {"[1]": {"target": "Cyclin-dependent kinase 1/cyclin B1 (Homo sapiens, UniProt P06493+P14635)", "sequence (P06493 whole entry)": "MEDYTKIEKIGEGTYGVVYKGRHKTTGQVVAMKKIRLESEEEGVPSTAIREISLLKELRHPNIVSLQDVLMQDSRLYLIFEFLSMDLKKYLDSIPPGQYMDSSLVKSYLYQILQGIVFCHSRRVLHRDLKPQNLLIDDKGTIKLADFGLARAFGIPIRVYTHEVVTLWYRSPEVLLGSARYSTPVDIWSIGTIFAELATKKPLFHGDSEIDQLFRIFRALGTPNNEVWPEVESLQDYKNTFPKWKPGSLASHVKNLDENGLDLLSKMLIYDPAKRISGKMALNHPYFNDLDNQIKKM", "sequence (P14635 whole entry)": "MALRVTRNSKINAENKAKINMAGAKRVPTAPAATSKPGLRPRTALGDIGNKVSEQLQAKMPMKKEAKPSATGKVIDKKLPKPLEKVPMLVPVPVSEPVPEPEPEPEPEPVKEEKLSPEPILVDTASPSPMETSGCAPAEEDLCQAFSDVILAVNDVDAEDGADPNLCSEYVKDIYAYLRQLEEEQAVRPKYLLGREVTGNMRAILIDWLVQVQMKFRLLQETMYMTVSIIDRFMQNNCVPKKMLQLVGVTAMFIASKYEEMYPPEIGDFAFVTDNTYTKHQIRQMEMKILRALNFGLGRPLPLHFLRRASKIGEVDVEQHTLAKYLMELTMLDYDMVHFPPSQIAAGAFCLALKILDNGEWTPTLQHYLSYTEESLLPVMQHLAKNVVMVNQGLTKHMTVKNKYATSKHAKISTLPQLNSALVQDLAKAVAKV", "assay": "(§1) Inhibition of CDK1/Cyclin B in human HeLa cell extracts using histone H1 as substrate preincubated for 30 mins before substrate addition measured after 15 mins by autoradiography", "type": "protein-complex assay", "conditions": "hela; call rule not given here", "method_in_brief": "(§2)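 HeLa cells seeded for 24 h, then given 80 nM paclitaxel in DMEM with 5% newborn calf serum for 12 h. 200 µg extract immunoprecipitated with anti-CDK1 antibody, 6 h at 4 °C, and washed.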"}, "[2]": {"target": "Cyclin-dependent kinase 2/cyclin A (Homo sapiens, UniProt P24941+P20248+P78396)", "assay": "(§3) Inhibition of CDK2/Cyclin A2 in human HeLa cell extracts using histone H1 as substrate preincubated for 30 mins before substrate addition measured after 15 mins by autoradiography", "type": "protein-complex assay", "conditions": "hela", "method_in_brief": "(§4)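 CDK2 immunoprecipitated (6 h, 4 °C) from 200 µg extract of HeLa cells seeded 24 h and then given 50 µg/ml etoposide in DMEM with 5% newborn calf serum for 12 h. After washing, kinase preincubated 30 min with 0–200 µM inhibitor.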"}, "[3]": {"target": "Cyclin-dependent kinase 1/cyclin B1 (Homo sapiens, UniProt P06493)", "sequence (P06493 whole entry)": "as the sequence (P06493 whole entry) above", "sequence (P14635 whole entry, further chain)": "as the sequence (P14635 whole entry) above", "assay": "as §1", "type": "protein-complex assay", "method_in_brief": "as §2"}, "[4]": {"target": "Cyclin-dependent kinase 2/cyclin A (Homo sapiens, UniProt P24941)", "assay": "as §3", "type": "protein-complex assay", "method_in_brief": "as §4"}, "HeLa [5]": {"test_system": "HeLa", "assay": "Cell cycle arrest in human HeLa cells assessed as accumulation at G2 phase at 12.5 uM after 72 hrs by DAPI staining-based FACS analysis (reference value: 13.73%)", "type": "functional"}, "HeLa [6]": {"test_system": "HeLa", "assay": "Cell cycle arrest in human HeLa cells assessed as accumulation at G2 phase at 6.25 uM after 72 hrs by DAPI staining-based FACS analysis (reference value: 13.73%)", "type": "functional"}, "HeLa [7]": {"test_system": "HeLa", "assay": "Cell cycle arrest in human HeLa cells assessed as accumulation at G1/S phase at 12.5 uM after 72 hrs by DAPI staining-based FACS analysis (reference value: 86.27%)", "type": "functional"}, "HeLa [8]": {"test_system": "HeLa", "assay": "Cell cycle arrest in human HeLa cells assessed as accumulation at G1/S phase at 6.25 uM after 72 hrs by DAPI staining-based FACS analysis (reference value: 86.27%)", "type": "functional"}}, "data": [{"smiles": "NC(=O)c1c(-c2ccc(Br)s2)n([C@H]2O[C@@H](CO)[C@@H](O)[C@@H]2O)c2ncnc(N)c12", "values": [{"measurement": "IC50", "setting": "[1]", "result": "Not Active"}, {"measurement": "IC50", "setting": "[2]", "result": "Not Active"}]}, {"smiles": "NC(=O)c1c(Br)n([C@H]2O[C@@H](CO)[C@@H](O)[C@@H]2O)c2ncnc(N)c12", "note": "[XYLOCYDINE]", "values": [{"measurement": "IC50", "setting": "[3]", "result": 0.0014, "unit": "µM"}, {"measurement": "IC50", "setting": "[4]", "result": 0.061, "unit": "µM"}]}, {"smiles": "COc1cccc(-c2c(C(N)=O)c3c(N)ncnc3n2[C@H]2O[C@@H](CO)[C@@H](O)[C@@H]2O)c1", "values": [{"measurement": "IC50", "setting": "[1]", "result": "Not Active"}, {"measurement": "IC50", "setting": "[2]", "result": "Not Active"}]}, {"smiles": "NC(=O)c1c(-c2ccc(Br)cc2)n([C@H]2O[C@@H](CO)[C@@H](O)[C@@H]2O)c2ncnc(N)c12", "values": [{"measurement": "IC50", "setting": "[1]", "result": "Not Active"}, {"measurement": "IC50", "setting": "[2]", "result": "Not Active"}]}, {"smiles": "CC(C)(C)c1ccc(-c2c(C(N)=O)c3c(N)ncnc3n2[C@H]2O[C@@H](CO)[C@@H](O)[C@@H]2O)cc1", "values": [{"measurement": "IC50", "setting": "[1]", "result": "Not Active"}, {"measurement": "IC50", "setting": "[2]", "result": "Not Active"}]}, {"smiles": "N#Cc1c(Br)n([C@H]2O[C@@H](CO)[C@@H](O)[C@@H]2O)c2ncnc(N)c12", "values": [{"measurement": "IC50", "setting": "[1]", "result": "Not Active"}, {"measurement": "IC50", "setting": "[2]", "result": "Not Active"}]}, {"smiles": "COc1ccc(-c2c(C(N)=O)c3c(N)ncnc3n2[C@H]2O[C@@H](CO)[C@@H](O)[C@@H]2O)cc1", "values": [{"measurement": "IC50", "setting": "[1]", "result": "Not Active"}, {"measurement": "IC50", "setting": "[2]", "result": "Not Active"}]}, {"smiles": "NC(=O)c1c(-c2cccs2)n([C@H]2O[C@@H](CO)[C@@H](O)[C@@H]2O)c2ncnc(N)c12", "values": [{"measurement": "IC50", "setting": "[1]", "result": "Not Active"}, {"measurement": "IC50", "setting": "[2]", "result": "Not Active"}]}, {"smiles": "N#Cc1c(-c2cccs2)n([C@H]2O[C@@H](CO)[C@@H](O)[C@@H]2O)c2ncnc(N)c12", "values": [{"measurement": "Activity", "setting": "HeLa [5]", "result": 0.13, "unit": "%"}, {"measurement": "Activity", "setting": "HeLa [6]", "result": 3.7, "unit": "%"}, {"measurement": "Activity", "setting": "HeLa [7]", "result": 99.87, "unit": "%"}, {"measurement": "Activity", "setting": "HeLa [8]", "result": 96.3, "unit": "%"}, {"measurement": "IC50", "setting": "[3]", "result": "> 100", "unit": "µM"}, {"measurement": "IC50", "setting": "[4]", "result": 4.6, "unit": "µM"}]}, {"smiles": "Cc1ccc(-c2c(C(N)=O)c3c(N)ncnc3n2[C@H]2O[C@@H](CO)[C@@H](O)[C@@H]2O)cc1", "values": [{"measurement": "IC50", "setting": "[1]", "result": "Not Active"}, {"measurement": "IC50", "setting": "[2]", "result": "Not Active"}]}, {"smiles": "NC(=O)c1c(-c2ccc[nH]2)n([C@H]2O[C@@H](CO)[C@@H](O)[C@@H]2O)c2ncnc(N)c12", "values": [{"measurement": "IC50", "setting": "[1]", "result": "Not Active"}, {"measurement": "IC50", "setting": "[2]", "result": "Not Active"}]}, {"smiles": "NC(=O)c1c(-c2cccc(Br)c2)n([C@H]2O[C@@H](CO)[C@@H](O)[C@@H]2O)c2ncnc(N)c12", "values": [{"measurement": "IC50", "setting": "[1]", "result": "Not Active"}, {"measurement": "IC50", "setting": "[2]", "result": "Not Active"}]}, {"smiles": "N#Cc1c(-c2cccc(Br)c2)n([C@H]2O[C@@H](CO)[C@@H](O)[C@@H]2O)c2ncnc(N)c12", "values": [{"measurement": "IC50", "setting": "[1]", "result": "Not Active"}, {"measurement": "IC50", "setting": "[2]", "result": "Not Active"}]}, {"smiles": "NC(=O)c1c(-c2ccco2)n([C@H]2O[C@@H](CO)[C@@H](O)[C@@H]2O)c2ncnc(N)c12", "values": [{"measurement": "IC50", "setting": "[1]", "result": "Not Active"}, {"measurement": "IC50", "setting": "[2]", "result": "Not Active"}]}, {"smiles": "Cc1ccc(-c2c(C#N)c3c(N)ncnc3n2[C@H]2O[C@@H](CO)[C@@H](O)[C@@H]2O)cc1", "values": [{"measurement": "IC50", "setting": "[1]", "result": "Not Active"}, {"measurement": "IC50", "setting": "[2]", "result": "Not Active"}]}, {"smiles": "N#Cc1c(-c2ccco2)n([C@H]2O[C@@H](CO)[C@@H](O)[C@@H]2O)c2ncnc(N)c12", "values": [{"measurement": "Activity", "setting": "HeLa [5]", "result": 7.26, "unit": "%"}, {"measurement": "Activity", "setting": "HeLa [6]", "result": 14.87, "unit": "%"}, {"measurement": "Activity", "setting": "HeLa [7]", "result": 92.74, "unit": "%"}, {"measurement": "Activity", "setting": "HeLa [8]", "result": 85.13, "unit": "%"}, {"measurement": "IC50", "setting": "[3]", "result": "> 100", "unit": "µM"}, {"measurement": "IC50", "setting": "[4]", "result": 4.8, "unit": "µM"}]}, {"smiles": "COc1cccc(-c2c(C#N)c3c(N)ncnc3n2[C@H]2O[C@@H](CO)[C@@H](O)[C@@H]2O)c1", "values": [{"measurement": "IC50", "setting": "[1]", "result": "Not Active"}, {"measurement": "IC50", "setting": "[2]", "result": "Not Active"}]}, {"smiles": "N#Cc1c(-c2ccc(Br)cc2)n([C@H]2O[C@@H](CO)[C@@H](O)[C@@H]2O)c2ncnc(N)c12", "values": [{"measurement": "IC50", "setting": "[1]", "result": "Not Active"}, {"measurement": "IC50", "setting": "[2]", "result": "Not Active"}]}, {"smiles": "N#Cc1c(-c2ccc(Br)s2)n([C@H]2O[C@@H](CO)[C@@H](O)[C@@H]2O)c2ncnc(N)c12", "values": [{"measurement": "Activity", "setting": "HeLa [5]", "result": 0.22, "unit": "%"}, {"measurement": "Activity", "setting": "HeLa [6]", "result": 13.17, "unit": "%"}, {"measurement": "Activity", "setting": "HeLa [7]", "result": 99.79, "unit": "%"}, {"measurement": "Activity", "setting": "HeLa [8]", "result": 86.83, "unit": "%"}, {"measurement": "IC50", "setting": "[3]", "result": "> 100", "unit": "µM"}, {"measurement": "IC50", "setting": "[4]", "result": 55, "unit": "µM"}]}, {"smiles": "COc1ccc(-c2c(C#N)c3c(N)ncnc3n2[C@H]2O[C@@H](CO)[C@@H](O)[C@@H]2O)cc1", "values": [{"measurement": "IC50", "setting": "[1]", "result": "Not Active"}, {"measurement": "IC50", "setting": "[2]", "result": "Not Active"}]}, {"smiles": "N#Cc1c(-c2ccc[nH]2)n([C@H]2O[C@@H](CO)[C@@H](O)[C@@H]2O)c2ncnc(N)c12", "values": [{"measurement": "IC50", "setting": "[1]", "result": "Not Active"}, {"measurement": "IC50", "setting": "[2]", "result": "Not Active"}]}, {"smiles": "CC(C)(C)c1ccc(-c2c(C#N)c3c(N)ncnc3n2[C@H]2O[C@@H](CO)[C@@H](O)[C@@H]2O)cc1", "values": [{"measurement": "IC50", "setting": "[1]", "result": "Not Active"}, {"measurement": "IC50", "setting": "[2]", "result": "Not Active"}]}]}
